Reference: article PMC9660540 (Clinical Cancer Research, 2022)

Assay: Causally related adverse events, phase Ia/Ib study in patients with solid tumors
Format: in vivo, human
How it was run: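 Expansion cohorts received nanosuspension at 100 mg once daily. The safety set was all patients given ≥1 dose, classified by the treatment actually received. Treatment was delayed or reduced for grade ≥3 or clinically significant nonhematologic toxicity.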

Structure (SMILES): Cc1cc(-c2nnc(N)nc2-c2ccc(F)cc2)cc(Cl)n1 [AZD4635]
- Causally related AE grade ≥3: ALT increased (CRC IO-naïve): 0 n (%)
- Causally related AE grade ≥3: Abdominal pain (CRC IO-naïve): 0 n (%)
- Causally related AE grade ≥3: Anemia (CRC IO-naïve): 0 n (%)
- Causally related AE grade ≥3: Arthralgia (CRC IO-naïve): 0 n (%)
- Causally related AE grade ≥3: Blood creatinine increased (CRC IO-naïve): 0 n (%)
- Causally related AE grade ≥3: CRP increased (CRC IO-naïve): 0 n (%)
- Causally related AE grade ≥3: Dermatitis psoriasiform (CRC IO-naïve): 0 n (%)
- Causally related AE grade ≥3: Diarrhea (CRC IO-naïve): 0 n (%)
- Causally related AE grade ≥3: Dizziness (CRC IO-naïve): 0 n (%)
- Causally related AE grade ≥3: Dyspnea (CRC IO-naïve): 0 n (%)
- Causally related AE grade ≥3: Fatigue (CRC IO-naïve): 1 (4.0) n (%)
- Causally related AE grade ≥3: Headache (CRC IO-naïve): 0 n (%)
- Causally related AE grade ≥3: Hyperglycemia (CRC IO-naïve): 0 n (%)
- Causally related AE grade ≥3: Hypertension (CRC IO-naïve): 0 n (%)
- Causally related AE grade ≥3: Hypophosphatemia (CRC IO-naïve): 0 n (%)
- Causally related AE grade ≥3: Insomnia (CRC IO-naïve): 0 n (%)
- Causally related AE grade ≥3: Lipase increased (CRC IO-naïve): 0 n (%)
- Causally related AE grade ≥3: Lymphocyte count decreased (CRC IO-naïve): 0 n (%)
- Causally related AE grade ≥3: Myositis (CRC IO-naïve): 0 n (%)
- Causally related AE grade ≥3: Nausea (CRC IO-naïve): 0 n (%)
- Causally related AE grade ≥3: Neutrophil count decreased (CRC IO-naïve): 0 n (%)
- Causally related AE grade ≥3: Obliterative bronchiolitis (CRC IO-naïve): 0 n (%)
- Causally related AE grade ≥3: Rash (CRC IO-naïve): 0 n (%)
- Causally related AE grade ≥3: Sudden death (CRC IO-naïve): 1 (4.0) n (%)
- Causally related AE grade ≥3: Type I diabetes mellitus (CRC IO-naïve): 0 n (%)
- Causally related AE grade ≥3: Vomiting (CRC IO-naïve): 1 (4.0) n (%)
- ≥Grade 3 causally related AE (CRC IO-naïve): 3 (12.0) n (%)
- Causally related AE grade ≥3: ALT increased (NSCLC Post-IO): 0 n (%)
- Causally related AE grade ≥3: Abdominal pain (NSCLC Post-IO): 0 n (%)
- Causally related AE grade ≥3: Anemia (NSCLC Post-IO): 0 n (%)
- Causally related AE grade ≥3: Arthralgia (NSCLC Post-IO): 0 n (%)
- Causally related AE grade ≥3: Blood creatinine increased (NSCLC Post-IO): 0 n (%)
- Causally related AE grade ≥3: CRP increased (NSCLC Post-IO): 0 n (%)
- Causally related AE grade ≥3: Dermatitis psoriasiform (NSCLC Post-IO): 0 n (%)
- Causally related AE grade ≥3: Diarrhea (NSCLC Post-IO): 0 n (%)
- Causally related AE grade ≥3: Dizziness (NSCLC Post-IO): 0 n (%)
- Causally related AE grade ≥3: Dyspnea (NSCLC Post-IO): 0 n (%)
- Causally related AE grade ≥3: Fatigue (NSCLC Post-IO): 1 (5.9) n (%)
- Causally related AE grade ≥3: Headache (NSCLC Post-IO): 0 n (%)
- Causally related AE grade ≥3: Hyperglycemia (NSCLC Post-IO): 0 n (%)
- Causally related AE grade ≥3: Hypertension (NSCLC Post-IO): 0 n (%)
- Causally related AE grade ≥3: Hypophosphatemia (NSCLC Post-IO): 0 n (%)
- Causally related AE grade ≥3: Insomnia (NSCLC Post-IO): 0 n (%)
- Causally related AE grade ≥3: Lipase increased (NSCLC Post-IO): 0 n (%)
- Causally related AE grade ≥3: Lymphocyte count decreased (NSCLC Post-IO): 0 n (%)
- Causally related AE grade ≥3: Myositis (NSCLC Post-IO): 0 n (%)
- Causally related AE grade ≥3: Nausea (NSCLC Post-IO): 0 n (%)
- Causally related AE grade ≥3: Neutrophil count decreased (NSCLC Post-IO): 0 n (%)
- Causally related AE grade ≥3: Obliterative bronchiolitis (NSCLC Post-IO): 0 n (%)
- Causally related AE grade ≥3: Rash (NSCLC Post-IO): 0 n (%)
- Causally related AE grade ≥3: Sudden death (NSCLC Post-IO): 0 n (%)
- Causally related AE grade ≥3: Type I diabetes mellitus (NSCLC Post-IO): 0 n (%)
- Causally related AE grade ≥3: Vomiting (NSCLC Post-IO): 0 n (%)
- ≥Grade 3 causally related AE (NSCLC Post-IO): 1 (5.9) n (%)
- Causally related AE grade ≥3: ALT increased (Other IO-naïve): 0 n (%)
- Causally related AE grade ≥3: Abdominal pain (Other IO-naïve): 1 (5.3) n (%)
- Causally related AE grade ≥3: Anemia (Other IO-naïve): 0 n (%)
- Causally related AE grade ≥3: Arthralgia (Other IO-naïve): 0 n (%)
- Causally related AE grade ≥3: Blood creatinine increased (Other IO-naïve): 0 n (%)
- Causally related AE grade ≥3: CRP increased (Other IO-naïve): 0 n (%)
- Causally related AE grade ≥3: Dermatitis psoriasiform (Other IO-naïve): 0 n (%)
- Causally related AE grade ≥3: Diarrhea (Other IO-naïve): 1 (5.3) n (%)
- Causally related AE grade ≥3: Dizziness (Other IO-naïve): 0 n (%)
- Causally related AE grade ≥3: Dyspnea (Other IO-naïve): 0 n (%)
- Causally related AE grade ≥3: Fatigue (Other IO-naïve): 2 (10.5) n (%)
- Causally related AE grade ≥3: Headache (Other IO-naïve): 0 n (%)
- Causally related AE grade ≥3: Hyperglycemia (Other IO-naïve): 0 n (%)
- Causally related AE grade ≥3: Hypertension (Other IO-naïve): 2 (10.5) n (%)
- Causally related AE grade ≥3: Hypophosphatemia (Other IO-naïve): 0 n (%)
- Causally related AE grade ≥3: Insomnia (Other IO-naïve): 0 n (%)
- Causally related AE grade ≥3: Lipase increased (Other IO-naïve): 0 n (%)
- Causally related AE grade ≥3: Lymphocyte count decreased (Other IO-naïve): 0 n (%)
- Causally related AE grade ≥3: Myositis (Other IO-naïve): 0 n (%)
- Causally related AE grade ≥3: Nausea (Other IO-naïve): 0 n (%)
- Causally related AE grade ≥3: Neutrophil count decreased (Other IO-naïve): 0 n (%)
- Causally related AE grade ≥3: Obliterative bronchiolitis (Other IO-naïve): 0 n (%)
- Causally related AE grade ≥3: Rash (Other IO-naïve): 0 n (%)
- Causally related AE grade ≥3: Sudden death (Other IO-naïve): 0 n (%)
- Causally related AE grade ≥3: Type I diabetes mellitus (Other IO-naïve): 0 n (%)
- Causally related AE grade ≥3: Vomiting (Other IO-naïve): 0 n (%)
- ≥Grade 3 causally related AE (Other IO-naïve): 5 (26.3) n (%)
- Causally related AE grade ≥3: ALT increased (Other Post-IO): 0 n (%)
- Causally related AE grade ≥3: Abdominal pain (Other Post-IO): 0 n (%)
- Causally related AE grade ≥3: Anemia (Other Post-IO): 1 (4.8) n (%)
- Causally related AE grade ≥3: Arthralgia (Other Post-IO): 0 n (%)
